Screening results deposited in PubChem by several laboratories.
TAAR1 antag: human TAAR1 antagonism; CHO RD-HGA16 TAAR1, Fluo-8 calcium fluorescence, antagonist; inhibition, % at 3 µM; 360,000 tested, 1.5% active;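 active = inhibition above a per-plate cutoff, the mean inhibition of test compounds on that plate plus 3 SD, cut at about 49% in these data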;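 note: 0% = DMSO plus EC80 beta-PEA response and 100% = DMSO alone without agonist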
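Assay system: CHO-derived RD-HGA16 cells stably expressing human TAAR1 plus Gα16. Timing: 140 s kinetic read after compound, 140 s after agonist. Technique: kinetic Fluo-8 calcium fluorescence measurement. Measure: % inhibition of agonist calcium response.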
OX1R antag-1: antagonists of human orexin 1 receptor; O43613; CHO/OX1R cells, Fluo-8 calcium fluorescence, orexin A; inhibition, % at 5 µM; 330,000 tested, 0.43% active;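 active = inhibition above its plate's threshold, mean inhibition of all tested compounds on the plate plus 3 SD, cut at about 37% in these data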;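 note: 0% = orexin A challenge wells and 100% = SB-334867-A antagonist wells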
CHO parental Ca: signal in parental CHO cells, OX1R antagonist counter-screen; parental CHO-K1, ATP-induced calcium, Fluo-8 fluorescence; inhibition, % at 5.6 µM; 330,000 tested, 0.63% active;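 active = inhibition above that plate's mean sample inhibition plus 3 SD, cut at about 26% in these data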;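 note: 0% = ATP-challenged DMSO wells and 100% = DMSO wells without ATP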
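Measured by: calcium-sensitive Fluo-8 fluorescence / Test system: CHO parental line / Controls: ATP-challenged DMSO wells low, unchallenged DMSO wells high / Measure: % inhibition / Compound: single nominal dose of 5.6 µM per compound / Replicates: single well per compound, no replicates / Reagent: ATP as calcium-mobilizing challenge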
TAAR1 ag: agonists of human TAAR1; Q96RJ0; CHO RD-HGA16 TAAR1, Fluo-8 calcium fluorescence; vehicle wells 0%, saturating PEA agonist 100%; activation, % at 3 µM; 360,000 tested, 0.99% active; AID 624467;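 active = activation above the mean activation of all test compounds in the run plus 3 SD, cut at about 38% in these data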
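System: CHO-derived RD-HGA16 cells with stable Gα16 and human TAAR1 / Times: 17-24 h plating, Fluo-8 75 min 37 °C, 30 min RT / Technique: calcium-sensitive Fluo-8 signal, excitation 470-495, emission 515-575 nm / Measure: % activation relative to PEA EC100 response / Benchmarks: DMSO and PEA EC100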
OX1R antag-2: antagonists of human orexin 1 receptor (OX1R) | inhibition, % at 6.6 µM | 330,000 tested, 1.8% active | OX1R-expressing cells, FRET antagonist read-out; in the data active = inhibition mostly above about 38%, no sharp cut-off; inactive = mostly below about 40%;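 note: 0% = agonist challenge alone and 100% = reference antagonist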
NTR1 agonist: agonists of human neurotensin receptor NTR1 | P30989 | NTR1-U2OS beta-arrestin-GFP spot imaging, agonist mode | activation, % at 20 µM | 330,000 tested, 0.17% active | AID 493036;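 active = activation at or above 40% of the spot to cytoplasm intensity ratio, with at least 20 cells analyzed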;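 note: 0% = DMSO without peptide and 100% = 100 nM NTR1 peptide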
Target sequence (P30989 whole entry, looked up): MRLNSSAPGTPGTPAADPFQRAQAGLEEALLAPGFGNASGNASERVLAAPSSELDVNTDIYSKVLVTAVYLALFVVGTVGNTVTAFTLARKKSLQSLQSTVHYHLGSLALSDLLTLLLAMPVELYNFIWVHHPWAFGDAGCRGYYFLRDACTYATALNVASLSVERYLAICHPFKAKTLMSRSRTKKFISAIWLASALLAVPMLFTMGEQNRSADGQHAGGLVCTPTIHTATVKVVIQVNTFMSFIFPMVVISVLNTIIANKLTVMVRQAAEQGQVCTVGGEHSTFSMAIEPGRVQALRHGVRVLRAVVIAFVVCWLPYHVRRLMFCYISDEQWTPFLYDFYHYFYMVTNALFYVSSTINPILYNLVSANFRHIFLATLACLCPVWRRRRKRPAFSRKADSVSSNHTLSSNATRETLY
OX1R HTRF conf: confirmation of human orexin 1 receptor antagonists, HTRF format. shares compounds with OX1R antag-2. OX1R-expressing cells, HTRF antagonist assay. inhibition, % at 6.6 µM. 1,800 tested, 49% active. AID 492964; in the data active = inhibition above about 55%;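 note: CHO cells expressing OX1R stimulated with orexin A at about EC80; 0% = agonist challenge alone and 100% = reference antagonist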
CHO-K1 HTRF: counter-screen: parental CHO-K1 HTRF response | shares compounds with OX1R antag-2 | parental CHO-K1 cells, HTRF counterscreen | 1,800 tested, 48% active | inhibition, % at 6.6 µM; in the data active = inhibition above about 17%;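 note: 0% = agonist challenge with vehicle and 100% = vehicle alone without agonist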
Active calls of the source: *; x = not tested or not shown; + = active, no number. Most compounds without a hit are left out; they make up all but 4% or so of the library.

SMILES	TAAR1 antag	OX1R antag-1	CHO parental Ca	TAAR1 ag	OX1R antag-2	NTR1 agonist	OX1R HTRF conf	CHO-K1 HTRF
CCOC(=O)C1=C(C)NC(C)=C(C(=O)OCC)C1C(=O)OCC(=O)Nc1ccc(NC(C)=O)cc1	8	x	x	2	x	x	x	x
CN(C)CCCNc1ccc(S(N)(=O)=O)cc1[N+](=O)[O-]	4	2	-4	7	122*	-1	39	55*
Cc1ccccc1C(=O)N1CCC[C@@H]1C(=O)N1CCC[C@H]1C(=O)NCc1ccccc1	-10	x	x	0	x	x	x	x
Nc1nc(SCC(=O)Nc2cccc(S(=O)(=O)N3CCCCCC3)c2)n[nH]1	0	-12	-1	-1	89*	0	15	4
C=CC[C@H](CC(=O)N(CCO)Cc1ccccc1)C(=O)NCCOC(=O)[C@@H](CC=C)Cc1ccc(F)cc1	17	4	-12	9	17	-1	x	x
CC[n+]1ccc(/C=C2\Sc3ccccc3N2CCCS(=O)(=O)[O-])c2ccccc21	16	11	8	0	97*	0	44	15
COc1ccc(Br)c(C(=O)N2CCN(S(=O)(=O)c3cccs3)CC2)c1	-7	-17	-6	0	136*	2	18	4
CNC(=O)c1cc2c(=O)n3cc(C)ccc3nc2n(C(C)C)c1=N	2	-21	7	0	145*	2	52	71*
N#CC(C#N)=Cc1c[nH]c(=O)c(C#N)c1Nc1ccccc1	-10	4	10	2	88*	0	44	62*
CCCOc1nc2c(c(=O)n(C)c(=O)n2C)n1C	14	-7	-7	-1	8	0	x	x
CCn1c2ccccc2c2cc(NC(=O)c3cc(C)on3)ccc21	-32	16	-2	6	88*	16	64*	7
CCCNC1=C(C)C(=O)CC1	-10	-4	1	0	7	-2	x	x
O=C(N/N=C/C(Cl)=C\c1ccccc1)c1cccs1	-7	15	2	0	87*	6	62*	9
Cc1ccc[n+](-c2nc3ccccc3nc2C(=C=[N-])C#N)c1	-17	5	4	2	96*	0	36	41*
N#Cc1cc([N+](=O)[O-])ccc1NC(=O)COC(=O)C1CC2CCCC(C1)C2=O (stereo not drawn)	-6	-20	-3	2	88*	0	33	43*
COCCNCCCOc1ccc(C(C)(C)c2ccccc2)cc1	-21	-12	-13	24	21	0	x	x
COc1cccc2cc(-c3cn4ccc(C)cc4n3)c(=O)oc12	-1	-13	-3	2	86*	1	91*	9
CCOc1ccc(OCCC(=O)OCC(=O)NNC(=O)c2ccccc2)cc1	-6	-3	-7	3	18	-1	x	x
COc1ccc(S(=O)(=O)N2CCCCCC2)cc1C(=O)Nc1ccccn1	0	-37	-21	3	20	1	x	x
COc1cc(CNCCSc2nnnn2C)cc(Br)c1OCc1ccccc1F	3	-17	-12	7	95*	0	16	9
COc1cc(/C=N/NC(=O)c2ccccc2O)ccc1OC(=O)CC1SC(=O)NC1=O (stereo not drawn)	11	-22	-4	1	96*	2	16	7
COC(=O)[C@]12C[C@H](CC(=O)NCC3CCCCC3)C(=O)N(CCC3=CCCCC3)C1=C[C@H](COCc1ccccc1)O[C@@H]2C	-22	x	x	-1	x	x	x	x
NC(N)=N/N=C/c1ccc(Cl)cc1Cl	2	-12	-10	17	0	1	x	x
Cc1ccc(S(=O)(=O)N2CCOCC2)cc1C(=O)N1CCN(c2ccc(C(F)(F)F)cn2)CC1	-13	-16	-14	2	10	-1	x	x
CCCS(=O)(=O)N1CCCC(C(=O)NCCCN(Cc2ccccc2)C(C)C)C1 (stereo not drawn)	2	-26	-22	-4	107*	2	10	2
SMILES	TAAR1 antag	OX1R antag-1	CHO parental Ca	TAAR1 ag	OX1R antag-2	NTR1 agonist	OX1R HTRF conf	CHO-K1 HTRF
Cc1ccc(/C=c2\sc3n(c2=O)CN(c2cccc(Br)c2)CN=3)o1	-5	-7	0	15	80*	-1	18	13
N#Cc1ccc(C(=O)OCC(=O)Nc2cccc(S(=O)(=O)NC3=NCCC3)c2)cc1	8	20	-2	2	0	-2	x	x
Cc1ccc(C(=O)Nc2ccc3c(c2)nc2n3CCSC2)cc1	19	-18	-19	8	26	0	x	x
CN(C(=O)COC(=O)/C=C/c1cccc([N+](=O)[O-])c1)C1CCS(=O)(=O)C1 (stereo not drawn)	-3	-18	-11	1	90*	1	41	43*
Cc1[nH]c2ccccc2c1CC(=O)Nc1ccc(Nc2cccnc2)c(-c2cc(F)cc(F)c2)c1	2	x	x	3	x	x	x	x
COC(=O)c1c(=O)n(O)c2ccc(OC)cc2[n+]1[O-]	x	-12	-11	x	88*	0	33	47*
CC(C)=C1C2CCC1C1C(=O)N(CCc3ccccc3)C(=O)C21 (stereo not drawn)	11	-31	-14	11	16	7	x	x
c1ccc(-c2cnn3nnnc3n2)cc1	10	-2	-8	17	+	-1	71*	115*
COC(=O)C1=C(C)N(Cc2cccc(C(F)(F)F)c2)C(=NCc2ccc(C(F)(F)F)cc2)NC1c1ccc(F)cc1 (stereo not drawn)	34	x	x	27	x	x	x	x
Cc1cccc(C)c1NC(=O)NC1(C(=O)NCC2CCCO2)CCCCC1 (stereo not drawn)	-5	-22	0	-3	15	2	x	x
O=C(c1ccc2c(c1)C(=O)N(CCCO)C2=O)c1ccc2c(c1)C(=O)N(CCCO)C2=O	43	-16	-15	16	149*	1	56*	67*
Cc1ccc2nc(-c3ccc(F)cc3)c(Cc3cccc(F)c3)n2c1	19	x	x	3	x	x	x	x
O=C(Nn1cnnc1)c1cc([N+](=O)[O-])cc([N+](=O)[O-])c1	-10	-9	-6	-1	113*	1	66*	84*
O=C(Nc1ccc(Cl)c(C(F)(F)F)c1)[C@@H]1CC=C[C@@H]2CCN(Cc3ccccc3)C(=O)[C@@H]21	6	26	-21	1	84*	-1	85*	15
